Source: ChEMBL document CHEMBL1123098, “Activity of platinum(II) intercalating agents against murine leukemia L1210” (J Med Chem, 1985)
pIC50: −log10 of the molar value.

The substances below were run on L1210 (assay: Growth inhibition of L1210 murine leukemia cells determined in culture).
Type: functional, cell-based, Mus musculus
Outline: (§1)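 L1210 cells were grown in Minimum Essential Medium with 15% fetal calf serum, 2 mM glutamine and gentamycin, at 37 °C without agitation under 5% O2-10% CO2. Drug was diluted in sterile water and added to 5 × 10^4 cells/mL, with water-only controls. Exposure was continuous for 48 h, or in some cases a 2-h pulse followed by 48-h incubation. Cells were Coulter-counted and growth as % of control was plotted against concentration. IC50 is the mean of at least two determinations.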
A pIC50 of 4.64 was found for DICHLORODIPHENYLPLATINUM TRIHYDRATE in this work.
A pIC50 of 5.05 was found for “(4-ChloroThiophenolato)(2,2':6',2''-terpyridine)platinum (II)DiChloro Trihydrate” in this work.
A pIC50 of less than 3.30 was found for “(1,4-Diaminebutane) ([2,2']Bipyridinyl)platinum (II) dichloride” in this work.
A pIC50 of 5.00 was found for “(2-methyloxyThiophenolato)(2,2':6',2''-terpyridine)platinum (II) Chloride Trihydrate” in this work.
A pIC50 of 5.70 was found for “(Ethylenediamine)(1,10-phenanthroline)-platinum (II) dichloride Dihydrate” in this work.
A pIC50 of 5.30 was found for “(1,3-Diamino-2-hydroxypropane)(3,4,7,8-tetramethyl-1,10-phenanthroline)platinum (II) dichloride Dihydrate” in this work.
A pIC50 of 4.85 was found for “(1,3-Diaminopropane)(1,10-phenanthroline)-platinum (II) dichloride Dihydrate” in this work.
A pIC50 of 5.30 was found for “(1-Thionaphthalato) (2,2':6',2''-terpyridine)platinum (II) dichloride Dihydrate” in this work.
A pIC50 of 4.37 was found for “(1,3-Diamine-2-hydroxypropane) ([2,2']Bipyridinyl)platinum (II) dichloride” in this work.
A pIC50 of 3.35 was found for “(2,2':6',2''-terpyridine)platinum (II) dichloride Trihydrate” in this work.
A pIC50 of 6.15 was found for “(Ethylenediamine)3,4,7,8-tetramethyl-1,10-phenanthroline)platinum (II) dichloride Dihydrate Dihydrate” in this work.
A pIC50 of 4.48 was found for “(Ethylenediamine) ([2,2']Bipyridinyl)platinum (II) dichloride Dihydrate” in this work.
A pIC50 of 4.30 was found for “(1,4-Diamino-butane)(3,4,7,8-tetramethyl-1,10-phenanthroline)platinum (II) dichloride” in this work.
A pIC50 of 3.96 was found for “(1,4-Diaminobutane)(1,10-phenanthroline)-platinum (II) dichloride Monohydrate” in this work.
A pIC50 of 5.05 was found for “(4-methyloxyThiophenolato)(2,2':6',2''-terpyridine)platinum (II) Chloride Trihydrate” in this work.
A pIC50 of 5.05 was found for “(4-BromoThiophenolato)(2,2':6',2''-terpyridine)platinum (II) Chloride Dihydrate” in this work.
A pIC50 of 5.05 was found for “(1,3-Diaminepropane) ([2,2']Bipyridinyl)platinum (II) dichloride Pentahydrate” in this work.
A pIC50 of 4.49 was found for “(4-AmmonioThiophenolato)(2,2':6',2''-terpyridine)platinum (II) dichloride Dihydrate” in this work.
A pIC50 of 6.00 was found for “(1,3-Diaminopropane)(1,10-phenanthroline)-platinum (II) dichloride Monohydrate” in this work.
A pIC50 of 4.92 was found for “(4-methylThiophenolato)(2,2':6',2''-terpyridine)platinum (II) Chloride Dihydrate” in this work.

These substances were tested on L1210 (assay: Growth inhibition of L1210 leukemia was determined in culture).
Type: functional, cell-based, Mus musculus
Outline: as §1
A pIC50 of 5.22 was found for “(Thiophenolato)(2,2':6',2''-terpyridine)platinum (II) Chloride Monohydrate” in this work.
